From ChEMBL document CHEMBL4406851, “Design, synthesis and biological evaluation of cinnamic acid derivatives with synergetic neuroprotection and angiogenesis effect” (Eur J Med Chem, 2019)

Key:
[1] = system: SH-SY5Y; assay: Neuroprotective activity against H2O2-induced cell damage in human SH-SY5Y cells assessed as increase in cell viability preincubated for 24 hrs followed by H2O2 addition and measured after 4 hrs by MTT assay; format: functional, cell-based
Method in brief: (§1)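 Cells at 3.5×10^4 cells/mL in 96-well plates were grown 24 h (37 °C, 5% CO2). Test agent was added at five concentrations for 24 h, then H2O2 (4.8 mM stock) to model and drug wells. After PBS washes, MTT (5 mg/mL) was added for 4 h, formazan was dissolved in DMSO and OD was read at 550 nm. Proliferation rate = (drug − injury OD)/(control − injury OD). EC50 came from a formula using maximum concentration and summed, maximal and minimal rates.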

[2] = Neuroprotective activity against H2O2-induced cell damage in human HBMEC2 cells assessed as increase in cell viability preincubated for 24 hrs followed by H2O2 addition and measured after 4 hrs by MTT assay; format: functional, cell-based; details: HBMEC-2; method in brief: as §1

For `COc1cc(CNC(=O)/C=C/c2ccccc2OCc2nc(C)c(C)nc2C)ccc1OCc1nc(C)c(C)nc1C`, which EC50 [1] is on record?
Its EC50 is 6.28 µM.

And the EC50 [2]?
Its EC50 is 15.1 µM.

For `COc1cc(CNC(=O)/C=C/c2ccccc2OC)ccc1O`, which EC50 [1] is on record?
Its EC50 is 5.98 µM.

And the EC50 [2]?
Its EC50 is 6.48 µM.

With `COc1cc(/C=C/C(=O)NCc2ccc(O)c(OC)c2)cc(OC)c1` as the molecule, how does the EC50 [1] read?
The EC50 was 4.86 µM.

And the EC50 [2]?
Its EC50 is 7.81 µM.

For `COc1cc(CNC(=O)/C=C/c2ccc(OC)c(OC)c2)ccc1O`, which EC50 [1] is on record?
The EC50 was 11 µM.

And the EC50 [2]?
Its EC50 is 8.85 µM.

Which EC50 [1] does the source give for `COc1cc(CNC(=O)/C=C/c2ccc(OC)c(OCc3nc(C)c(C)nc3C)c2)ccc1O` here?
The EC50 was 9.25 µM.

What about the EC50 [2] of the same molecule?
The EC50 was 9.3 µM.

What does the source list for `COc1cc(/C=C/C(=O)NCc2ccc(OCc3nc(C)c(C)nc3C)c(OC)c2)ccc1OCc1nc(C)c(C)nc1C`?
EC50 [1]: 11.1 µM; EC50 [2]: 14.5 µM

What does the source list for `COc1cc(/C=C/C(=O)NCc2ccc(OCc3nc(C)c(C)nc3C)c(OC)c2)ccc1O`?
EC50 [1]: 13.4 µM; EC50 [2]: 5.81 µM

Which EC50 [1] does the source give for `COc1cc(CNC(=O)/C=C/c2ccc(OC)c(OC)c2OC)ccc1OCc1nc(C)c(C)nc1C` here?
The EC50 was 3.84 µM.

And the EC50 [2]?
Its EC50 is 18.1 µM.

What does the source list for `COc1cc(CNC(=O)/C=C/c2ccc(O)cc2)ccc1OCc1nc(C)c(C)nc1C`?
EC50 [1]: 3.74 µM; EC50 [2]: 6.23 µM

What does the source list for `COc1cc(OC)c(OC)cc1/C=C/C(=O)NCc1ccc(OCc2nc(C)c(C)nc2C)c(OC)c1`?
EC50 [1]: 3.62 µM; EC50 [2]: 12.5 µM

Which EC50 [1] does the source give for `COc1ccc(/C=C/C(=O)NCc2ccc(OCc3nc(C)c(C)nc3C)c(OC)c2)cc1O` here?
The EC50 was 8.56 µM.

And the EC50 [2]?
Its EC50 is 13.5 µM.

Which EC50 [1] does the source give for `COc1cc(CNC(=O)/C=C/c2ccccc2O)ccc1OCc1nc(C)c(C)nc1C` here?
Its EC50 is 5.3 µM.

And the EC50 [2]?
Its EC50 is 6.07 µM.

With `COc1ccc(OC)c(/C=C/C(=O)NCc2ccc(O)c(OC)c2)c1` as the molecule, how does the EC50 [1] read?
Its EC50 is 9.5 µM.

What about the EC50 [2] of the same molecule?
Its EC50 is 10.5 µM.

For `COc1ccc(/C=C/C(=O)NCc2ccc(O)c(OC)c2)cc1O`, which EC50 [1] is on record?
Its EC50 is 7.85 µM.

And the EC50 [2]?
Its EC50 is 11.8 µM.

With `COc1cccc(/C=C/C(=O)NCc2ccc(OCc3nc(C)c(C)nc3C)c(OC)c2)c1` as the molecule, how does the EC50 [1] read?
Its EC50 is 4.32 µM.

And the EC50 [2]?
The EC50 was 9.87 µM.

With `COc1ccc(/C=C/C(=O)NCc2ccc(O)c(OC)c2)cc1` as the molecule, how does the EC50 [1] read?
Its EC50 is 11.4 µM.

And the EC50 [2]?
Its EC50 is 10.4 µM.

Which results are given for `COc1cc(CNC(=O)/C=C/c2ccccc2)ccc1O`?
EC50 [1]: 3.66 µM; EC50 [2]: 9.8 µM

Which EC50 [1] does the source give for `COc1ccccc1/C=C/C(=O)NCc1ccc(OCc2nc(C)c(C)nc2C)c(OC)c1` here?
The EC50 was 7.15 µM.

And the EC50 [2]?
Its EC50 is 12 µM.

Which EC50 [1] does the source give for `Cc1nc(C)c(C)nc1C` [LIGUSTRAZINE] here?
Its EC50 is 17.6 µM.

And the EC50 [2]?
Its EC50 is 15.2 µM.

For `COc1cc(CNC(=O)/C=C/c2ccccc2O)ccc1O`, which EC50 [1] is on record?
Its EC50 is 9.76 µM.

And the EC50 [2]?
Its EC50 is 7.46 µM.

Which EC50 [1] does the source give for `COc1cccc(/C=C/C(=O)NCc2ccc(O)c(OC)c2)c1` here?
Its EC50 is 5.24 µM.

And the EC50 [2]?
The EC50 was 7.11 µM.

What does the source list for `COc1cc(CNC(=O)/C=C/c2ccccc2)ccc1OCc1nc(C)c(C)nc1C`?
EC50 [1]: 7.31 µM; EC50 [2]: 4.99 µM

Which EC50 [1] does the source give for `CC1=NN(c2ccccc2)C(=O)C1` [EDARAVONE] here?
The EC50 was 3.75 µM.

And the EC50 [2]?
The EC50 was 4.61 µM.

Which EC50 [1] does the source give for `COc1ccc(/C=C/C(=O)NCc2ccc(OCc3nc(C)c(C)nc3C)c(OC)c2)cc1` here?
Its EC50 is 5.05 µM.

What about the EC50 [2] of the same molecule?
The EC50 was 6.56 µM.

For `COc1cc(CNC(=O)/C=C/c2ccccc2OCc2nc(C)c(C)nc2C)ccc1O`, which EC50 [1] is on record?
The EC50 was 12 µM.

What about the EC50 [2] of the same molecule?
Its EC50 is 6.65 µM.

For `COc1cc(CNC(=O)/C=C/c2ccc(OC)c(OC)c2OC)ccc1O`, which EC50 [1] is on record?
Its EC50 is 7.45 µM.

And the EC50 [2]?
The EC50 was 4.82 µM.

Which EC50 [1] does the source give for `COc1cc(CNC(=O)/C=C/c2cccc(OC)c2OC)ccc1OCc1nc(C)c(C)nc1C` here?
Its EC50 is 7.15 µM.

And the EC50 [2]?
Its EC50 is 6.31 µM.

Which EC50 [1] does the source give for `COc1cc(CNC(=O)/C=C/c2cccc(O)c2)ccc1O` here?
Its EC50 is 8.62 µM.

What about the EC50 [2] of the same molecule?
The EC50 was 5.75 µM.

Which EC50 [1] does the source give for `COc1cc(/C=C/C(=O)NCc2ccc(OCc3nc(C)c(C)nc3C)c(OC)c2)cc(OC)c1` here?
The EC50 was 8.66 µM.

And the EC50 [2]?
The EC50 was 12.9 µM.

Which results are given for `COc1cc(CNC(=O)/C=C/c2ccc(O)cc2)ccc1O`?
EC50 [1]: 6 µM; EC50 [2]: 8.04 µM

What does the source list for `COc1cc(CNC(=O)/C=C/c2ccc(OC)c(OCc3nc(C)c(C)nc3C)c2)ccc1OCc1nc(C)c(C)nc1C`?
EC50 [1]: 11.6 µM; EC50 [2]: 14.6 µM

Which EC50 [1] does the source give for `COc1cc(CNC(=O)/C=C/c2ccc(OCc3nc(C)c(C)nc3C)cc2)ccc1O` here?
The EC50 was 5.37 µM.

What about the EC50 [2] of the same molecule?
The EC50 was 12.5 µM.

With `COc1cc(CNC(=O)/C=C/c2cccc(OCc3nc(C)c(C)nc3C)c2)ccc1OCc1nc(C)c(C)nc1C` as the molecule, how does the EC50 [1] read?
The EC50 was 8.7 µM.

What about the EC50 [2] of the same molecule?
Its EC50 is 12.8 µM.

Which EC50 [1] does the source give for `COc1ccc(/C=C/C(=O)NCc2ccc(OCc3nc(C)c(C)nc3C)c(OC)c2)cc1OC` here?
Its EC50 is 4.47 µM.

And the EC50 [2]?
The EC50 was 15.8 µM.

Which EC50 [1] does the source give for `COc1cc(CNC(=O)/C=C/c2cc(OC)c(OC)c(OC)c2)ccc1O` here?
The EC50 was 5.91 µM.

And the EC50 [2]?
Its EC50 is 2.59 µM.

What does the source list for `COc1cc(CNC(=O)/C=C/c2cccc(OC)c2OC)ccc1O`?
EC50 [1]: 5.49 µM; EC50 [2]: 13.1 µM

Which results are given for `COc1cc(CNC(=O)CCCC/C=C/C(C)C)ccc1O` [CAPSAICIN]?
EC50 [1]: 14 µM; EC50 [2]: 16.4 µM

With `COc1cc(CNC(=O)/C=C/c2ccc(OCc3nc(C)c(C)nc3C)c(OC)c2)ccc1O` as the molecule, how does the EC50 [1] read?
The EC50 was 10.2 µM.

And the EC50 [2]?
The EC50 was 11.6 µM.

Which EC50 [1] does the source give for `COc1cc(CNC(=O)/C=C/c2cccc(O)c2)ccc1OCc1nc(C)c(C)nc1C` here?
The EC50 was 3.68 µM.

What about the EC50 [2] of the same molecule?
Its EC50 is 6.17 µM.

What does the source list for `COc1cc(CNC(=O)/C=C/c2cccc(OCc3nc(C)c(C)nc3C)c2)ccc1O`?
EC50 [1]: 8.09 µM; EC50 [2]: 10.6 µM

With `COc1cc(/C=C/C(=O)NCc2ccc(O)c(OC)c2)ccc1O` as the molecule, how does the EC50 [1] read?
The EC50 was 9.3 µM.

And the EC50 [2]?
The EC50 was 6.34 µM.

With `COc1ccc(OC)c(/C=C/C(=O)NCc2ccc(OCc3nc(C)c(C)nc3C)c(OC)c2)c1` as the molecule, how does the EC50 [1] read?
The EC50 was 11 µM.

What about the EC50 [2] of the same molecule?
The EC50 was 11.8 µM.

For `COc1cc(CNC(=O)/C=C/c2cc(OC)c(OC)c(OC)c2)ccc1OCc1nc(C)c(C)nc1C`, which EC50 [1] is on record?
Its EC50 is 11.5 µM.

And the EC50 [2]?
The EC50 was 3.55 µM.

With `COc1cc(CNC(=O)/C=C/c2ccc(OCc3nc(C)c(C)nc3C)cc2)ccc1OCc1nc(C)c(C)nc1C` as the molecule, how does the EC50 [1] read?
The EC50 was 7.77 µM.

What about the EC50 [2] of the same molecule?
Its EC50 is 21.4 µM.
